Among the data in PubChem BioAssay AID1496 (Sanford-Burnham Center for Chemical Genomics, 2009) are inhibition values, retold here.

Out of some 220,000 compounds screened, about 990 (0.45%) were called active. The list comes from a sample in which actives are over-represented; it also holds similar structures and randomly drawn compounds. Values without a mark were called inactive.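 How the source made its calls: active means inhibition over about 50% at 20 µM in the single-dose screen (limit read from the data); inactive means the rest.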

Usually inhibition stands for the change of the read-out against control, counted positive when it falls.

Runt-related transcription factor 1 (Homo sapiens) + Core-binding factor subunit beta (Homo sapiens), sequence (Q01196 whole entry, looked up, the tested form may be a part): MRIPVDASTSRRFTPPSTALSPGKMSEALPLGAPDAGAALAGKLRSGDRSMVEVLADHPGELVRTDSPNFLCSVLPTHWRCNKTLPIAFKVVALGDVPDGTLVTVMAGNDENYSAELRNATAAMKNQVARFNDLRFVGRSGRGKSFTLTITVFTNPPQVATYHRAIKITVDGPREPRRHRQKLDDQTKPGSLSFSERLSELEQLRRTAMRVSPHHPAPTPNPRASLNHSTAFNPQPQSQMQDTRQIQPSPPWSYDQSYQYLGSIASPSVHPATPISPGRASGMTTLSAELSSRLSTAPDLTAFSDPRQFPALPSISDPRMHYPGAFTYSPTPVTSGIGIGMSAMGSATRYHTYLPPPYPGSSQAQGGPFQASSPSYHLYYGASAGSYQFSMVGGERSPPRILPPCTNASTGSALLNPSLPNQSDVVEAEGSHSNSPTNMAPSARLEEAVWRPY
Runt-related transcription factor 1 (Homo sapiens) + Core-binding factor subunit beta (Homo sapiens), sequence (Q13951 whole entry, looked up, the tested form may be a part): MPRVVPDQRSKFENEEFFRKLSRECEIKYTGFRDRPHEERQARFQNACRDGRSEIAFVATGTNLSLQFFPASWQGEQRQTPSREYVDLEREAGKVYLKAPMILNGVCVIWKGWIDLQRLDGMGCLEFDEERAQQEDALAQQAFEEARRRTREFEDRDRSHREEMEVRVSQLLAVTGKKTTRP

The test addresses Runt-related transcription factor 1 (Homo sapiens) + Core-binding factor subunit beta (Homo sapiens) (UniProt Q01196+Q13951). Kind of test: inhibitors of RUNX1 Runt–CBFb binding, primary screen, biochemical, FRET, Cerulean-Runt, Venus-CBFb, uHTS (AID 1496).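 Further: 0% = DMSO wells and 100% = excess unlabeled CBFb competitor control.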 The note with it: Cerulean-Runt/Venus-CBFb FRET ratio 530/480, 1 h; at 20 µM; hits give high values. The essentials:
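Measured by: fluorescence energy transfer, 422 nm excitation, 530/480 nm emission; Assay system: Cerulean-Runt domain; Medium: Tris pH 7.5 buffer with BSA; Measure: loss of energy transfer signal; Controls: 5 µM unlabeled CBFb as full-inhibition high control; Incubation: protein complex preformed 1 h, compound exposure 1 h, room temperature, dark.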
Regarding `COc1ccc2nc(N3CCCC(O)C3)c(C#N)cc2c1` (configuration not stated), the inhibition is 81.1% (active).

`COc1ccc(-c2csc3ncnc(Oc4ccc5c(C)cc(=O)oc5c4)c23)cc1`: the inhibition was -0.5%.

For the compound `COCc1cc(=O)oc2cc(NS(=O)(=O)c3ccc(C)cc3)ccc12`, the inhibition was 58.8% (active).

On to `COc1cccc2sc(Nc3nc(C)c(C(C)=O)s3)nc12`, for which the inhibition is 66.3% (active).

With `O=C(O)CCc1cccnc1`, the inhibition is -0.7%.

For `CC(C)Oc1ccc(/C=C(\NC(=O)/C=C/c2ccco2)C(=O)NCCc2nc3ccccc3[nH]2)cc1`, the inhibition was 89.5% (active).

On to `CCN(CC)S(=O)(=O)c1ccc(N2CCOCC2)c(NC(=O)C2COc3ccccc3O2)c1` (configuration not stated), for which the inhibition was 84.6% (active).

On to `O=C(CSc1ccc(-c2ccco2)nn1)NCc1ccc2c(c1)OCO2`, for which the inhibition was 16.4%.

As for `O=C(NC1CCCCC1)C1c2ccccc2C(=O)N1Cc1ccco1` (configuration not stated), the inhibition is 1.8%.

With `CCOC(=O)c1c(NC(=S)Nc2ccccc2C)sc2c1CCC2`, the inhibition is 10.3%.

With `CCc1c(C)nc2c(-c3ccccc3)c(C)nn2c1Nc1ccc(NC(C)=O)cc1`, the inhibition is -2.4%.

`Cc1cc(F)ccc1NC(=O)C(C)n1c2ccccc2c2nc(=O)cc(C)n21` (configuration not stated): the inhibition is 1.5%.

For `CC(=O)Oc1ccc(NC(=O)CCC2CCCCC2)c(C(=O)O)c1`, the inhibition is -13.2%.

`Cc1cccc(N2C(=O)c3cccnc3C2=O)c1`: the inhibition was -2.4%.

With `CCOc1ccc(/C=N/NC(=O)CSc2ccccn2)cc1O`, the inhibition is 2.9%.

`COc1ccc(Cl)cc1C(=O)NNC(=O)c1nc2nc(C)cc(C)n2n1`: the inhibition was -0.8%.

With `COc1ccccc1C1CCN(c2ccc([N+](=O)[O-])cn2)CC1`, the inhibition is 0.4%.

Consider `C#CCOCCOCCOCCNc1nc(N2CCN(C(=O)[C@H](CCC(=O)O)n3cc(C(N)CO)nn3)CC2)nc(N2CCN(C(=O)[C@H](CCCCN)n3cc(C(N)[C@H](C)CC)nn3)CC2)n1` (some centres not stated), for which the inhibition is 0.2%.

Turning to `CC(=O)Nc1nc2c(s1)C(=O)NCC(C)(C)C2`, the inhibition is 1%.

Turning to `Fc1ccc(COc2ccc(-c3nnco3)cc2)cc1`, the inhibition was -1.3%.

In the case of `CC(C)Sc1nnc([C@H](Cc2ccccc2)NC(=O)OC(C)(C)C)o1`, the inhibition was 4.8%.

With `Cc1onc(-c2c(Cl)cccc2Cl)c1C(=O)NNC(=O)c1c(-c2c(Cl)cccc2Cl)noc1C`, the inhibition was 0.7%.

In the case of `COC(=O)c1ccc(C(=O)OC)c(NC(=S)N2CCN(c3ccc(F)cc3)CC2)c1`, the inhibition was 8.1%.

Take `COc1ccc(CCn2c(=N)c(C(=O)NCc3ccco3)cc3c(=O)n4cccc(C)c4nc32)cc1`: the inhibition was 107% (active).

As for `Cc1c(Cc2ccccc2)c(=O)oc2cc(OCC(N)=O)ccc12`, the inhibition was -0.8%.

As for `Cc1ccc(S(=O)(=O)Nc2ccc3ncccc3c2)cc1`, the inhibition was -1.3%.

With `NC(=O)C1(C(N)=O)OC1c1ccc(Cl)cc1Cl` (configuration not stated), the inhibition was 0.4%.
